Laboratory results published in ChEMBL document CHEMBL4689842, “EUbOPEN Chemogenomics Library wave 1” (2021).

System: Fibroblast
Experiment: Multiplex assay against human fibroblast
Type: toxicity, cell-based
Summary of the method: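 Live cells were stained at seeding with Hoechst33342, BioTracker Green Microtubule Cytoskeleton Dye, MitoTracker Red and Annexin V Alexa Fluor 680, then imaged on a CQ1 microscope at 37°C and 5% CO2 after compound addition. CellPathfinder machine-learning gating split cells into Hoechst high-intensity objects or normal cells. Normal cells were split into healthy, pyknosed or fragmented nuclei, and pyknosed cells into mitotic or apoptotic. Tubulin, mitochondrial-mass and membrane-permeability phenotypes are per cents of healthy-nucleus cells.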

[1] = 12 h, 1 µM, compound concentration 1 uM, replicate 1
[2] = 12 h, 1 µM, compound concentration 1 uM, replicate 2
[3] = 12 h, 10 µM, compound concentration 10 uM, replicate 1
[4] = 12 h, 10 µM, compound concentration 10 uM, replicate 2
[5] = 24 h, 1 µM, compound concentration 1 uM, replicate 1
[6] = 24 h, 1 µM, compound concentration 1 uM, replicate 2
[7] = 24 h, 10 µM, compound concentration 10 uM, replicate 1
[8] = 24 h, 10 µM, compound concentration 10 uM, replicate 2
[9] = 48 h, 1 µM, compound concentration 1 uM, replicate 1
[10] = 48 h, 1 µM, compound concentration 1 uM, replicate 2
[11] = 48 h, 10 µM, compound concentration 10 uM, replicate 1
[12] = 48 h, 10 µM, compound concentration 10 uM, replicate 2

Cc1cc(C)cc(-c2cnc3cc(Cl)c(-c4cccc(O)c4)cc3c2OCCCN)c1
Population Apoptotic (%) [1]: 44% | Population Fragmented Nuclei (%) [1]: 38% | Population Healthy Nuclei (%) [1]: 26% | Population Hoechst High Intensity Objects (%) [1]: 16% | Population Membrane Permeable-Phenotype (%) [1]: 38% | Population Mitochondria Different-Phenotype (%) [1]: 30% | Population Mitotic Cells (%) [1]: 55% | Population Normal (%) [1]: 83% | Population Pyknosed Nuclei (%) [1]: 36% | Population Tubulin-Different-Phenotype (%) [1]: 61% | Total Cell Count [1]: 60 | Population Fragmented Nuclei (%) [2]: 11% | Population Healthy Nuclei (%) [2]: 72% | Population Hoechst High Intensity Objects (%) [2]: 10% | Population Membrane Permeable-Phenotype (%) [2]: 2% | Population Mitochondria Different-Phenotype (%) [2]: 82% | Population Normal (%) [2]: 90% | Population Pyknosed Nuclei (%) [2]: 16% | Population Tubulin-Different-Phenotype (%) [2]: 56% | Total Cell Count [2]: 68 | Population Apoptotic (%) [3]: 33% | Population Fragmented Nuclei (%) [3]: 31% | Population Healthy Nuclei (%) [3]: 10% | Population Hoechst High Intensity Objects (%) [3]: 11% | Population Membrane Permeable-Phenotype (%) [3]: 53% | Population Mitochondria Different-Phenotype (%) [3]: 7% | Population Mitotic Cells (%) [3]: 66% | Population Normal (%) [3]: 88% | Population Pyknosed Nuclei (%) [3]: 57% | Population Tubulin-Different-Phenotype (%) [3]: 100% | Total Cell Count [3]: 135 | Population Apoptotic (%) [4]: 70% | Population Fragmented Nuclei (%) [4]: 16% | Population Healthy Nuclei (%) [4]: 32% | Population Hoechst High Intensity Objects (%) [4]: 8% | Population Membrane Permeable-Phenotype (%) [4]: 90% | Population Mitochondria Different-Phenotype (%) [4]: 95% | Population Mitotic Cells (%) [4]: 29% | Population Normal (%) [4]: 91% | Population Pyknosed Nuclei (%) [4]: 50% | Total Cell Count [4]: 60 | Population Apoptotic (%) [5]: 40% | Population Fragmented Nuclei (%) [5]: 54% | Population Healthy Nuclei (%) [5]: 22% | Population Hoechst High Intensity Objects (%) [5]: 21% | Population Membrane Permeable-Phenotype (%) [5]: 10% | Population Mitochondria Different-Phenotype (%) [5]: 10% | Population Mitotic Cells (%) [5]: 60% | Population Normal (%) [5]: 78% | Population Pyknosed Nuclei (%) [5]: 22% | Population Tubulin-Different-Phenotype (%) [5]: 20% | Total Cell Count [5]: 56 | Population Apoptotic (%) [6]: 62% | Population Fragmented Nuclei (%) [6]: 11% | Population Healthy Nuclei (%) [6]: 75% | Population Hoechst High Intensity Objects (%) [6]: 3% | Population Membrane Permeable-Phenotype (%) [6]: 2% | Population Mitochondria Different-Phenotype (%) [6]: 78% | Population Mitotic Cells (%) [6]: 37% | Population Normal (%) [6]: 96% | Population Pyknosed Nuclei (%) [6]: 13% | Population Tubulin-Different-Phenotype (%) [6]: 28% | Total Cell Count [6]: 66 | Population Apoptotic (%) [7]: 38% | Population Fragmented Nuclei (%) [7]: 28% | Population Healthy Nuclei (%) [7]: 16% | Population Hoechst High Intensity Objects (%) [7]: 12% | Population Membrane Permeable-Phenotype (%) [7]: 54% | Population Mitochondria Different-Phenotype (%) [7]: 4% | Population Mitotic Cells (%) [7]: 61% | Population Normal (%) [7]: 87% | Population Pyknosed Nuclei (%) [7]: 54% | Population Tubulin-Different-Phenotype (%) [7]: 90% | Total Cell Count [7]: 149 | Population Apoptotic (%) [8]: 93% | Population Fragmented Nuclei (%) [8]: 24% | Population Healthy Nuclei (%) [8]: 3% | Population Hoechst High Intensity Objects (%) [8]: 7% | Population Membrane Permeable-Phenotype (%) [8]: 50% | Population Mitochondria Different-Phenotype (%) [8]: 50% | Population Mitotic Cells (%) [8]: 6% | Population Normal (%) [8]: 92% | Population Pyknosed Nuclei (%) [8]: 72% | Population Tubulin-Different-Phenotype (%) [8]: 50% | Total Cell Count [8]: 63 | Population Apoptotic (%) [9]: 64% | Population Fragmented Nuclei (%) [9]: 37% | Population Healthy Nuclei (%) [9]: 33% | Population Hoechst High Intensity Objects (%) [9]: 20% | Population Membrane Permeable-Phenotype (%) [9]: 37% | Population Mitochondria Different-Phenotype (%) [9]: 37% | Population Mitotic Cells (%) [9]: 35% | Population Normal (%) [9]: 80% | Population Pyknosed Nuclei (%) [9]: 29% | Population Tubulin-Different-Phenotype (%) [9]: 56% | Total Cell Count [9]: 60 | Population Apoptotic (%) [10]: 75% | Population Fragmented Nuclei (%) [10]: 41% | Population Healthy Nuclei (%) [10]: 54% | Population Hoechst High Intensity Objects (%) [10]: 17% | Population Membrane Permeable-Phenotype (%) [10]: 22% | Population Mitochondria Different-Phenotype (%) [10]: 9% | Population Mitotic Cells (%) [10]: 25% | Population Normal (%) [10]: 82% | Population Pyknosed Nuclei (%) [10]: 4% | Population Tubulin-Different-Phenotype (%) [10]: 62% | Total Cell Count [10]: 117 | Population Apoptotic (%) [11]: 56% | Population Fragmented Nuclei (%) [11]: 45% | Population Healthy Nuclei (%) [11]: 28% | Population Hoechst High Intensity Objects (%) [11]: 39% | Population Membrane Permeable-Phenotype (%) [11]: 37% | Population Mitochondria Different-Phenotype (%) [11]: 7% | Population Mitotic Cells (%) [11]: 44% | Population Normal (%) [11]: 60% | Population Pyknosed Nuclei (%) [11]: 26% | Population Tubulin-Different-Phenotype (%) [11]: 81% | Total Cell Count [11]: 157 | Population Apoptotic (%) [12]: 93% | Population Fragmented Nuclei (%) [12]: 39% | Population Healthy Nuclei (%) [12]: 43% | Population Hoechst High Intensity Objects (%) [12]: 31% | Population Membrane Permeable-Phenotype (%) [12]: 12% | Population Mitochondria Different-Phenotype (%) [12]: 82% | Population Mitotic Cells (%) [12]: 6% | Population Normal (%) [12]: 68% | Population Pyknosed Nuclei (%) [12]: 16% | Population Tubulin-Different-Phenotype (%) [12]: 92% | Total Cell Count [12]: 129
